Shown are actives, neighbours in structure and some others; about 1% of the full set was active somewhere.
T cell modulator – modulators of CD8 T cell-vesicle binding, primary screen, mouse 2C CD8+ T cells, flow cytometry. 2C CD8+ T cell-vesicle binding; active compounds read low. response (vesicle binding), % at 7 µM. 330,000 tested, 0.068% active. AID 2052, 2009;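 active = response, share of CD8 T cells binding vesicles, and their 90th percentile fluorescence all below set limits, cut at about 80% in these data, passing the limit was not always enough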;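 note: values below 100% mean blocked vesicle binding to the CD8+ T cells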
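Assay system – 2C mouse CD8+ T cells · Also added – QL9-loaded Drosophila micro-vesicles · Timing – Cell–vesicle co-incubation 1.5 h at 37 °C, staining 20 min on ice · Signal – flow cytometry of vesicle-bound cells · Measure – percent CD8+ FL2 mean versus row control · Controls – Peptide-free naked vesicles (low) and QL9 vesicles with 0.7% DMSO vehicle (high)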
B2AR ag – beta2AR agonists driving receptor internalization, primary screen, cell-based, FAP fluorogen, flow cytometry; Am2.2-beta2AR cells; response, % (no concentration beside the values); 340,000 tested, 0.43% active; AID 504454, 2011;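 active = response above a set limit, near 3 SD of response in nonfluorescent compounds, cut at about 42% in these data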
Target sequence (P07550 whole entry, looked up): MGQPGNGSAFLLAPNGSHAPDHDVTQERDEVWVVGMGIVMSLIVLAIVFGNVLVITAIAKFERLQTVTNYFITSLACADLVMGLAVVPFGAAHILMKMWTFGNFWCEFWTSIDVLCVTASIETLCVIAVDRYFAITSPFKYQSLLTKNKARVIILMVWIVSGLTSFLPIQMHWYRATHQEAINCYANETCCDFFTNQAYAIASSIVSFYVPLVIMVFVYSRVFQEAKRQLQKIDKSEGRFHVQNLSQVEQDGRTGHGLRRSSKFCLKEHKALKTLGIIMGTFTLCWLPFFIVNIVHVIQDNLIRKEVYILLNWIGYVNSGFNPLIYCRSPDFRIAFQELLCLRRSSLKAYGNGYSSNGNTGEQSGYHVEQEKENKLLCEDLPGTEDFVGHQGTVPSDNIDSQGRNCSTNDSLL
UPR CHOP act – activators of apoptotic CHOP UPR arm, primary screen, cell-based, CHO-CHOP luciferase reporter, luminescence, uHTS; 330,000 tested, 0.34% active; activation, % at 10 µM; UPR activation; percent of tunicamycin response over DMSO baseline;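 active = at 10 µM dose, activation of 40% or more, normalized to positive control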;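 note: 100% = tunicamycin at 10 µg/mL and 0% = DMSO alone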
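Assay system: CHO cells with stable CHOP pathway luciferase reporter; Buffer or medium: F12 plus 10% serum; Times: 16-18 h cell attachment, then 6 h compound exposure, 37 °C; Signal: luciferase luminescence; Read-out basis: percent activation relative to tunicamycin control; Control set: tunicamycin high control, DMSO low control.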
UPR XBP1 act – activators of adaptive XBP1 UPR arm, primary screen, cell-based, CHO-XBP1 luciferase reporter, luminescence, uHTS. IRE1-XBP1 UPR activation; percent of tunicamycin response, DMSO as zero. activation, % at 20 µM. 330,000 tested, 0.33% active. AID 463104, 2010;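 active = versus positive control, 20 µM dose yields 30% or more activation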;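 note: 100% = tunicamycin at 10 µg/mL and 0% = DMSO only wells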
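Material: CHO-XBP1 cells stably carrying IRE1-XBP1-driven luciferase reporter / Amount: 1000 cells per well / Compound: 20 µM, 1% DMSO / Times: 6 h treatment, 37 °C / Detection: luciferase luminescence / Measure: % activation of reporter signal versus tunicamycin and DMSO controls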
CHOP UPR conf – activators of apoptotic CHOP UPR arm, confirmation, cell-based, CHO-CHOP luciferase reporter, single concentration | shares compounds with UPR CHOP act | CHO-CHOP cells, CHOP-luciferase reporter luminescence; percent of tunicamycin response, DMSO as zero | activation, % at 10 µM | 1,000 tested, 64% active | AID 463112, 2010; in the data active = activation above about 33%;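 note: 0% = DMSO wells and 100% = tunicamycin 10 µg/mL wells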
* hit, by the source's call.

Screening CCOc1ccc(CCNC(=O)C2CCC(=O)N2CCc2ccccc2)cc1OCC (stereo unspecified) returned T cell modulator 316.7, B2AR ag -5.2, UPR CHOP act 1.3 and UPR XBP1 act -1.4.
`Cc1ccc(SC2=C(Sc3ccc(C)cc3)C(=O)c3ccccc3C2=O)cc1` gave T cell modulator 82.9, B2AR ag 17.8, UPR CHOP act 215.0*, UPR XBP1 act 0.0 and CHOP UPR conf 1.6.
`Cc1ccc(NC(=O)Nc2ccc3c(c2)nnn3C)cc1C` gave T cell modulator 274.3, B2AR ag -2.1, UPR CHOP act 3.1 and UPR XBP1 act -2.3.
`CC(NC(=O)/C(C#N)=C/c1ccc(Cl)c([N+](=O)[O-])c1)c1ccccc1` (stereo unspecified) gave T cell modulator 152.1, UPR CHOP act 63.4*, UPR XBP1 act -7.6 and CHOP UPR conf -9.9.
Screening CC(=O)N1N=C(c2cccc(Cl)c2)OC1c1ccc(C(C)C)cc1 (stereo unspecified) returned T cell modulator 857.2, B2AR ag -5.2, UPR CHOP act 1.9 and UPR XBP1 act 2.7.
`CC1CCC/C=C/C(=O)c2c(O)cc(O)cc2CC(=O)O1` (stereo unspecified) gave T cell modulator 173.6, B2AR ag 26.6, UPR CHOP act 54.8*, UPR XBP1 act -6.3 and CHOP UPR conf 90.9*.
Screening CCN(CC(=O)Nc1c(C(=O)OC)[nH]c2ccc(Cl)cc12)c1ccc2c(c1)OCO2 returned T cell modulator 428.1, B2AR ag 15.5, UPR CHOP act 0.9 and UPR XBP1 act -3.8.
For Cn1c(=NC(=O)c2ccco2)sc2ccccc21 the results were T cell modulator 327.4, B2AR ag -14.2, UPR CHOP act 2.1 and UPR XBP1 act -5.3.
Screening COc1ccc(/C=C/C(=O)O)cc1COc1cccc(C)c1 returned T cell modulator 227.4, B2AR ag 5.5, UPR CHOP act 1.1 and UPR XBP1 act 0.2.
For COc1ccc(N2C(=O)C(Cl)=C(Oc3cccc(OC)c3)C2=O)cc1 the results were T cell modulator 61.4, B2AR ag 5.4, UPR CHOP act 93.9*, UPR XBP1 act -5.5 and CHOP UPR conf 31.2.
Screening O=C(/C=C/Sc1ccccc1)c1ccccc1 returned T cell modulator 725.3, B2AR ag 38.1, UPR CHOP act 78.9*, UPR XBP1 act -2.7 and CHOP UPR conf 98.6*.
`CSC(=S)N/N=C(\C)c1ccccc1` gave T cell modulator 166.0, B2AR ag -2.5, UPR CHOP act 108.8*, UPR XBP1 act 1.8 and CHOP UPR conf 78.8*.
`COc1ccccc1C(=O)Nc1ccc(S(=O)(=O)N2CCC(C)CC2)cc1` gave T cell modulator 149.6, B2AR ag 2.3, UPR CHOP act 3.0 and UPR XBP1 act -1.7.
For O=C1ON=C(c2ccc(Cl)cc2)/C1=C/c1ccc(O)cc1 the results were T cell modulator 253.8, UPR CHOP act 106.6*, UPR XBP1 act -1.7 and CHOP UPR conf 21.3.
For CN(C)S(=O)(=O)c1cccc(NC(=O)CSc2cccc3cccnc23)c1 the results were T cell modulator 219.8, B2AR ag 35.9, UPR CHOP act 161.8*, UPR XBP1 act -5.2 and CHOP UPR conf 246.2*.
Cc1cc(C)nc(NS(=O)(=O)c2ccc(NC(=O)Cc3ccccc3)cc2)n1 was read as T cell modulator 233.5, B2AR ag 2.4, UPR CHOP act -1.7 and UPR XBP1 act -2.5.
O=[N+]([O-])c1cc(O)c2ncccc2c1 was read as T cell modulator 631.6, UPR CHOP act 109.4*, UPR XBP1 act 12.8 and CHOP UPR conf 88.2*.
`Cc1cc(C)n2nc(C(=O)Nc3ccc(S(=O)(=O)N4CCCCC4)cc3)nc2n1` gave T cell modulator 363.0, B2AR ag -0.5, UPR CHOP act 1.0 and UPR XBP1 act -1.4.
`O=C(O)c1ccc(S(=O)(=O)c2ccc3c(c2)C(=O)N(c2ccccc2[N+](=O)[O-])C3=O)cc1` gave T cell modulator 111.0, B2AR ag -9.6, UPR CHOP act 0.7 and UPR XBP1 act -2.6.
Screening CCOc1ccc(NC(=O)CN2CCN(C(=O)c3ccco3)CC2)cc1S(=O)(=O)N1CCCC1 returned T cell modulator inactive, B2AR ag -25.8, UPR CHOP act 0.0 and UPR XBP1 act -1.7.
Screening COc1ccc(CCn2c(C)cc(C(=O)CCl)c2C)cc1OC returned T cell modulator 775.0, B2AR ag 7.1, UPR CHOP act 78.6*, UPR XBP1 act -0.4 and CHOP UPR conf 122.1*.
`CCN(CC)c1ccc(C(=O)OCc2cc(=O)oc3cc(O)ccc23)cc1` gave T cell modulator 184.9, B2AR ag 29.3, UPR CHOP act 54.1*, UPR XBP1 act 78.2* and CHOP UPR conf 22.0.
COc1ccc(NC(=O)CN(C)S(=O)(=O)c2ccccc2)c([N+](=O)[O-])c1 was read as T cell modulator 765.0, B2AR ag 11.2, UPR CHOP act 0.5 and UPR XBP1 act -1.8.
CN(c1ccccc1)S(=O)(=O)c1ccc(NC(=O)C2CCCCC2C(=O)O)cc1 (stereo unspecified) was read as T cell modulator 301.5, B2AR ag 2.6, UPR CHOP act -0.5 and UPR XBP1 act 0.3.
Screening O=C(/C=C/Sc1ccccc1)c1ccc(Cl)cc1 returned T cell modulator 328.1, B2AR ag 11.0, UPR CHOP act 113.3*, UPR XBP1 act 29.1 and CHOP UPR conf 103.5*.
`Nc1nc(Cn2nnc(-c3ccccc3Cl)n2)nc(N2CCOCC2)n1` gave T cell modulator inactive, B2AR ag -3.0, UPR CHOP act -1.6 and UPR XBP1 act -0.2.
`CCn1nc(NS(=O)(=O)c2ccc(NC(C)=O)cc2)c2cc3ccc(C)cc3nc21` gave T cell modulator 251.1, B2AR ag 14.7, UPR CHOP act 1.7 and UPR XBP1 act -3.4.
CCCOc1ccc(N2C(=O)CC(N(O)c3ccccc3)C2=O)cc1 (stereo unspecified) was read as T cell modulator 209.6, B2AR ag 4.8, UPR CHOP act 191.6*, UPR XBP1 act 4.7 and CHOP UPR conf 170.3*.
For C/C(=N\OCc1ccc(C#N)cc1)c1ccc(S(=O)(=O)N(C)C)cc1 the results were T cell modulator 79.5, B2AR ag 0.0, UPR CHOP act 40.9*, UPR XBP1 act 3.9 and CHOP UPR conf 5.9.
Screening C/C(=N\NC(=O)c1cc(O)ccc1O)c1cccc(NC(=O)c2ccc(Cl)cc2)c1 returned T cell modulator 140.2, B2AR ag 11.1, UPR CHOP act 71.9*, UPR XBP1 act 11.4 and CHOP UPR conf 5.1.
For CN1C(=O)NC(=O)C1c1ccccc1 (stereo unspecified) the results were B2AR ag 0.1.
